Calls of active or inactive are those of the source. No cut-off for these calls is given here.
How the values were obtained:
[1] = biological target: Dual specificity mitogen-activated protein kinase kinase 7 (Homo sapiens) (UniProt O14733); assay: Inhibition of N-terminal GST-tagged recombinant human MKK7beta (2 to end residues) expressed in E. coli assessed as residual activity at 0.1 uM relative to control
OVCAR-8 = assay: Antiproliferative activity against human OVCAR-8 cells assessed as inhibition of cell growth incubated for 72 hrs by cell-titer glo assay; type: functional, cell-based; details: OVCAR-8, 72 h
Outline: (§1)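 Cells from ATCC or ECACC, kept in supplier-recommended medium with 1% penicillin-streptomycin at 37°C, 5% CO₂. Seeded at 10,000–30,000/cm² (adherent) or 100,000/mL (nonadherent) in medium with 10% fetal calf serum. Dosed after 24 h in duplicate with serial dilutions. Viable cells read by CellTiter-Glo 72 h later. IC50 from sigmoidal fit. At least two independent experiments.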

NCI-H2170 = assay: Antiproliferative activity against human NCI-H2170 cells assessed as inhibition of cell growth incubated for 72 hrs by cell-titer glo assay; type: functional, cell-based; details: NCI-H2170, 72 h; outline: as §1
[2] = Oral bioavailability in male cynomolgus monkey at 5 mg/kg by LC-MS analysis; type: ADME, organism-based, Macaca fascicularis; details: in vivo
NCI-H2228 = assay: Antiproliferative activity against human NCI-H2228 cells assessed as inhibition of cell growth incubated for 72 hrs by cell-titer glo assay; type: functional, cell-based; details: NCI-H2228, 72 h; outline: as §1
DU-4475 = assay: Antiproliferative activity against human DU-4475 cells assessed as inhibition of cell growth incubated for 72 hrs by cell-titer glo assay; type: functional, cell-based; details: DU-4475, 72 h
Outline: (§2)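 Cells seeded 10,000–30,000/cm² (adherent) or 100,000/mL (suspension) in medium with 10% fetal calf serum; after 24 h treated in duplicate with serial dilutions for 72 h. Viable cells read by CellTiter-Glo luminescence; IC50 from sigmoidal fit; at least two independent experiments.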

AU565 = assay: Antiproliferative activity against human AU565 cells assessed as inhibition of cell growth incubated for 72 hrs by cell-titer glo assay; type: functional, cell-based; details: AU565, 72 h; outline: as §2
[3] = biological target: Homeodomain-interacting protein kinase 2 (Homo sapiens) (UniProt Q9H2X6); assay: Inhibition of N-terminal His6-tagged recombinant human HIPK2 (165 to 564 residues) expressed in baculovirus infected Sf21 cells assessed as residual activity at 0.1 uM relative to control
Sequence of Homeodomain-interacting protein kinase 2 (Homo sapiens) (Q9H2X6 whole entry, looked up, the tested form may be a part): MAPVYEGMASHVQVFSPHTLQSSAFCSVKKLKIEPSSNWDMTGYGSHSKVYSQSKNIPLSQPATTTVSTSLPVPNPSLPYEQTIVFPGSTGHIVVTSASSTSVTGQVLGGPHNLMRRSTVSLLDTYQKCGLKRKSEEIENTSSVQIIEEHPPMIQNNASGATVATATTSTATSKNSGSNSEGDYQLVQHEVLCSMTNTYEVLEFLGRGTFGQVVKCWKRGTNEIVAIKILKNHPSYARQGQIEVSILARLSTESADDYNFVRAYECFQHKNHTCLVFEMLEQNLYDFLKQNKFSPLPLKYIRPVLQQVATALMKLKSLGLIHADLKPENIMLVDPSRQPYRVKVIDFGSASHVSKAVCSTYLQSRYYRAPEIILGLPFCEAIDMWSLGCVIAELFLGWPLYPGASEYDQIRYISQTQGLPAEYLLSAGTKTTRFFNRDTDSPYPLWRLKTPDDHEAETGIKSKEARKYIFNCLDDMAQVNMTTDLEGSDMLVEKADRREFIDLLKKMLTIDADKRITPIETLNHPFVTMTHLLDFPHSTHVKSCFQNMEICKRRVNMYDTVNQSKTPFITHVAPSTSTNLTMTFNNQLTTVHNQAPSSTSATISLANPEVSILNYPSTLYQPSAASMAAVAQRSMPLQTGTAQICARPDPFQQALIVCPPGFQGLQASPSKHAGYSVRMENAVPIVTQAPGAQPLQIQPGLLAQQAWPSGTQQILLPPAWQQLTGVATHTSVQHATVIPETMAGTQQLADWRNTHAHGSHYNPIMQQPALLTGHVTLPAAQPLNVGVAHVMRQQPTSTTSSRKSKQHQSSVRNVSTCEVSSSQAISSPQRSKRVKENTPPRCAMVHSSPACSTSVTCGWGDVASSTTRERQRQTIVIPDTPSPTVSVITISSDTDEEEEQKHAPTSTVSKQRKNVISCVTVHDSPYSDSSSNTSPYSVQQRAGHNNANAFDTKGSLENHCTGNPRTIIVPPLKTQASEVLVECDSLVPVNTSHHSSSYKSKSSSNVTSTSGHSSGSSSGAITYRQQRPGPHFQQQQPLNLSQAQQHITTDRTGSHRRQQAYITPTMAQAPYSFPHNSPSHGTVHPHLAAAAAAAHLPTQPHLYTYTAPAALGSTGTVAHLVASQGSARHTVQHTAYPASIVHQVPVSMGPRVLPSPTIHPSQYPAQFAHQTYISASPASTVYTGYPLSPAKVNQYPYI

[4] = biological target: BDNF/NT-3 growth factors receptor (Homo sapiens) (UniProt Q16620); assay: Inhibition of N-terminal His6 tagged recombinant human TrkB (455 to end residues) expressed in baculovirus infected Sf21 cells assessed as residual activity at 1 uM relative to control
CAL-12T = assay: Antiproliferative activity against human CAL-12T cells assessed as inhibition of cell growth incubated for 72 hrs by cell-titer glo assay; type: functional, cell-based; outline: as §2
[5] = biological target: Mitogen-activated protein kinase kinase kinase 9 (Homo sapiens) (UniProt P80192); assay: Inhibition of N-terminal 6His-tagged recombinant human MLK1 (134 to 414 residues) expressed in baculovirus infected Sf21 cells assessed as residual activity at 0.1 uM relative to control
Sequence of Mitogen-activated protein kinase kinase kinase 9 (Homo sapiens) (P80192 whole entry, looked up, the tested form may be a part): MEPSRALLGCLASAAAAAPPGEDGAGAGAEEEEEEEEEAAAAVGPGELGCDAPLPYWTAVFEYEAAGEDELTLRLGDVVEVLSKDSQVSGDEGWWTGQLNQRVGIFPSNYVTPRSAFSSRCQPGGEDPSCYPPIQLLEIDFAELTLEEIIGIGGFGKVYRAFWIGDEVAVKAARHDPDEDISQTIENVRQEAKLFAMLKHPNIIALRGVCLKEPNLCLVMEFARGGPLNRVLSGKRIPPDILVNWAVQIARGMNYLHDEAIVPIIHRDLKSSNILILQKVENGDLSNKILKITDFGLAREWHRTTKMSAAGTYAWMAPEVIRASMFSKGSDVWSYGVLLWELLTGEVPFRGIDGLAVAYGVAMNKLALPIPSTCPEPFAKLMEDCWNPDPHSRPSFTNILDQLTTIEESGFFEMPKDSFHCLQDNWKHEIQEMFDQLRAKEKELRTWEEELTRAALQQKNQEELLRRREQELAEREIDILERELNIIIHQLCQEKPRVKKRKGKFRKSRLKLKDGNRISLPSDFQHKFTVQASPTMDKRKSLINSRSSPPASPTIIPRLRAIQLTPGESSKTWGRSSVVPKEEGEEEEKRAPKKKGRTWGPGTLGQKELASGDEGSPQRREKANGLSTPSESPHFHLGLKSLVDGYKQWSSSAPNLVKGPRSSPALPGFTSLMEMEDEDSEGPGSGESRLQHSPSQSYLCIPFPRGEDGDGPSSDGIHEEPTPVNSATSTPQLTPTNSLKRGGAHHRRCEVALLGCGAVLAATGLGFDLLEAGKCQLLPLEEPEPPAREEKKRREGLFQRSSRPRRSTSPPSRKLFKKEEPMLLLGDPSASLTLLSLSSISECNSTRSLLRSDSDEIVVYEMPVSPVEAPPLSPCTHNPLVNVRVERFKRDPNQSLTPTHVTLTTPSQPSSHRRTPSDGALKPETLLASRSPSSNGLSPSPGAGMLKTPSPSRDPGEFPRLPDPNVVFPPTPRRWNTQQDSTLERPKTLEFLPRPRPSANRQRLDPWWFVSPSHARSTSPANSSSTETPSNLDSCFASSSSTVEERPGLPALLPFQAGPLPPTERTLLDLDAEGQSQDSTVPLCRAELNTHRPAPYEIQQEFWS

[6] = biological target: Protein kinase C beta type (Homo sapiens, UniProt P05771); assay: Inhibition of N-terminal His6-tagged recombinant human PKCbetaI (2 to end) expressed in Sf21 cells assessed as residual activity at 0.1 uM relative to control
Sequence of Protein kinase C beta type (P05771 2-671 limits assumed): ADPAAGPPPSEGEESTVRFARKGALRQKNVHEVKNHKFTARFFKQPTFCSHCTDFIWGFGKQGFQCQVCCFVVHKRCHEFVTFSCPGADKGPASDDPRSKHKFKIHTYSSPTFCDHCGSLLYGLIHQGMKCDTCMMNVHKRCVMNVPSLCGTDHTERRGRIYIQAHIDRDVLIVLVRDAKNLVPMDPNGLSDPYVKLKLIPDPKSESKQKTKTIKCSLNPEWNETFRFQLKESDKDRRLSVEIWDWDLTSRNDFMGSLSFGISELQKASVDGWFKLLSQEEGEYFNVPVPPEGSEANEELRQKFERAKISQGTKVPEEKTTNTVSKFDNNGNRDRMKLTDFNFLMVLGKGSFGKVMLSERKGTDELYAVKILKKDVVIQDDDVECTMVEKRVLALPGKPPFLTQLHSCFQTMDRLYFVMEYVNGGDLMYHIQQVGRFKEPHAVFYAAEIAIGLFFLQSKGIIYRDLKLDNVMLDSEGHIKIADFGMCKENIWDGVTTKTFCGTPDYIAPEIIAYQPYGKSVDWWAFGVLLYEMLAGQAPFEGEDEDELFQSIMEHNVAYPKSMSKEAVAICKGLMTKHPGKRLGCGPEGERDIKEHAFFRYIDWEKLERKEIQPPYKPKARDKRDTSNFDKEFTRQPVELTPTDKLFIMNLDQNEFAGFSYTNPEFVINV

[7] = biological target: Tyrosine-protein kinase Fer (Homo sapiens) (UniProt P16591); assay: Inhibition of N-terminal His6 tagged recombinant human Fer (541 to end residues) expressed in baculovirus infected Sf21 cells assessed as residual activity at 0.1 uM relative to control
DU-145 = assay: Antiproliferative activity against human DU-145 cells assessed as inhibition of cell growth incubated for 72 hrs by cell-titer glo assay; type: functional, cell-based; details: DU-145, 72 h; outline: as §2
[8] = biological target: Epidermal growth factor receptor (Homo sapiens, UniProt P00533); assay: Inhibition of EGFR1 (unknown origin) in presence of [gamma-33P]ATP
Sequence of Epidermal growth factor receptor (P00533 whole entry): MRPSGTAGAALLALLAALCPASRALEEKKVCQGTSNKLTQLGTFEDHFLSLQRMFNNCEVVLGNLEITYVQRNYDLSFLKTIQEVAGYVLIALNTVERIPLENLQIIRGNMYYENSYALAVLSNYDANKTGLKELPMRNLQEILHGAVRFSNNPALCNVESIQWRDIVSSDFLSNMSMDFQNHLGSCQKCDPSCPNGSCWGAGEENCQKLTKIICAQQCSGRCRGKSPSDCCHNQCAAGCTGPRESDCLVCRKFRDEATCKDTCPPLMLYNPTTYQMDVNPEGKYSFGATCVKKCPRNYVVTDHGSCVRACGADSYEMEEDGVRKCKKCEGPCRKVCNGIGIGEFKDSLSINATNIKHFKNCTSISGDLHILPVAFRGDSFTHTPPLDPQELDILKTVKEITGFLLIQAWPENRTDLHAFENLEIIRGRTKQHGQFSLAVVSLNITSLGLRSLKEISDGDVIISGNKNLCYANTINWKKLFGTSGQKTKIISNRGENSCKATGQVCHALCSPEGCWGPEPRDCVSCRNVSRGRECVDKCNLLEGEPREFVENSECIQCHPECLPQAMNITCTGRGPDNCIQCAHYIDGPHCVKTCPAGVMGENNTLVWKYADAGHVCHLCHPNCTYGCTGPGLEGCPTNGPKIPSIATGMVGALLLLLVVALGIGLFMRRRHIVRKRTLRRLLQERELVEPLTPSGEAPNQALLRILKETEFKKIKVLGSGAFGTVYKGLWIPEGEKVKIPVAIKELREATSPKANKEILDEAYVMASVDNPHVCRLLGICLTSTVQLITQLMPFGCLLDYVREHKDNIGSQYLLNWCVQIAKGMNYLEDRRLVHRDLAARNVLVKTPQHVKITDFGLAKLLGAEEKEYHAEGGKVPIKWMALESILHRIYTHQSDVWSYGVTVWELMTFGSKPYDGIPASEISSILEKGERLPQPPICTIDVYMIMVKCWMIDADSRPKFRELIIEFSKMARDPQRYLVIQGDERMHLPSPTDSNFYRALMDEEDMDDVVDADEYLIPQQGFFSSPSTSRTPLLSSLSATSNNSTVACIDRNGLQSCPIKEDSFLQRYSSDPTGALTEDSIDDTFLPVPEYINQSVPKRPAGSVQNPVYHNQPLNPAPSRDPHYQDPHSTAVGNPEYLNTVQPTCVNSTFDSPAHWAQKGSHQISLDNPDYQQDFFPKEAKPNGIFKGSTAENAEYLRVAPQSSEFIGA

CAKI-2 = assay: Antiproliferative activity against human CAKI-2 cells assessed as inhibition of cell growth incubated for 72 hrs by cell-titer glo assay; type: functional, cell-based; details: CAKI-2, 72 h; outline: as §2
U-87 MG = assay: Antiproliferative activity against human U-87 MG cells assessed as inhibition of cell growth incubated for 72 hrs by cell-titer glo assay; type: functional, cell-based, U-87MG ATCC
COLO 205 = assay: Antitumor activity against human COLO 205 cells xenografted in nu/nu mouse assessed as tumor growth inhibition at 60 mg/kg, po administered for 10 days; type: functional, organism-based; details: time 10.0 day
[9] = biological target: cAMP-dependent protein kinase catalytic subunit PRKX (Homo sapiens) (UniProt P51817); assay: Inhibition of N-terminal 6His-tagged recombinant full-length human PrKX expressed in baculovirus infected Sf21 cells assessed as residual activity at 1 uM relative to control
Sequence of cAMP-dependent protein kinase catalytic subunit PRKX (Homo sapiens) (P51817 whole entry): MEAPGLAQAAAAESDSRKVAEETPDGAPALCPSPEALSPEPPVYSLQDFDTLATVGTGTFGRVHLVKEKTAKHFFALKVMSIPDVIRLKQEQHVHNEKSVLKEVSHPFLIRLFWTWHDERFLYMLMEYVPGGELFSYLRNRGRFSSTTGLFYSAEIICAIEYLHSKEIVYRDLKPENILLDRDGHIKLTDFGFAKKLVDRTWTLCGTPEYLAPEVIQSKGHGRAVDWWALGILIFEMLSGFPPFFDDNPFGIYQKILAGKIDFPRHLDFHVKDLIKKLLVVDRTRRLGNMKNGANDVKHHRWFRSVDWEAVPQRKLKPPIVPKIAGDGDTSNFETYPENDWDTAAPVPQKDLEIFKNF

[10] = biological target: 3-phosphoinositide-dependent protein kinase 1 (Homo sapiens) (UniProt O15530); assay: Inhibition of N-terminal His6-tagged recombinant human PDK1 (52 to end residues) expressed in baculovirus infected Sf21 cells assessed as residual activity at 0.1 uM relative to control
A2780 = assay: In vivo inhibition of PLK1 in human A2780 cells xenografted in nu/nu mouse assessed as decreased TCTP phosphorylation on Ser46 at 60 mg/kg, po administered for 2 hrs by Western blotting analysis; type: functional, organism-based
HT-1080 = assay: Antiproliferative activity against human HT-1080 cells assessed as inhibition of cell growth incubated for 72 hrs by cell-titer glo assay; type: functional, cell-based; details: HT-1080, 72 h
Outline: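 Cells seeded at 10,000–30,000/cm² (adherent) or 100,000/mL (nonadherent) in medium with 10% fetal calf serum; after 24 h, treated in duplicate with serial dilutions for 72 h. Viable cell number read by CellTiter-Glo luminescence; IC50 from sigmoidal fit; at least two independent experiments.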

[11] = biological target: MAP kinase-interacting serine/threonine-protein kinase 2 (Homo sapiens, UniProt Q9HBH9); assay: Inhibition of MNK2 (unknown origin) in presence of [gamma-33P]ATP
[12] = biological target: Calcium/calmodulin-dependent protein kinase type 1 (Homo sapiens) (UniProt Q14012); assay: Inhibition of recombinant human CaMKI assessed as residual activity at 1 uM relative to control
[13] = biological target: PDPK1, 3-phosphoinositide-dependent protein kinase 1 (Homo sapiens) (UniProt O15530); assay: Inhibition of N-terminal His6-tagged recombinant human PDK1 (52 to end residues) expressed in baculovirus infected Sf21 cells assessed as residual activity at 1 uM relative to control
[14] = biological target: cAMP-dependent protein kinase (PKA) (Homo sapiens) (UniProt P22694+P17612+P22612); assay: Inhibition of recombinant human full-length PKA expressed in E.coli BL21 (DE3) pLysS cells assessed as residual activity at 1 uM relative to control
SAOS-2 = assay: Antiproliferative activity against human SAOS-2 cells assessed as inhibition of cell growth incubated for 72 hrs by cell-titer glo assay; type: functional, cell-based; details: SAOS-2, 72 h; outline: as §1

Sequence of Dual specificity mitogen-activated protein kinase kinase 7 (Homo sapiens) (O14733 whole entry): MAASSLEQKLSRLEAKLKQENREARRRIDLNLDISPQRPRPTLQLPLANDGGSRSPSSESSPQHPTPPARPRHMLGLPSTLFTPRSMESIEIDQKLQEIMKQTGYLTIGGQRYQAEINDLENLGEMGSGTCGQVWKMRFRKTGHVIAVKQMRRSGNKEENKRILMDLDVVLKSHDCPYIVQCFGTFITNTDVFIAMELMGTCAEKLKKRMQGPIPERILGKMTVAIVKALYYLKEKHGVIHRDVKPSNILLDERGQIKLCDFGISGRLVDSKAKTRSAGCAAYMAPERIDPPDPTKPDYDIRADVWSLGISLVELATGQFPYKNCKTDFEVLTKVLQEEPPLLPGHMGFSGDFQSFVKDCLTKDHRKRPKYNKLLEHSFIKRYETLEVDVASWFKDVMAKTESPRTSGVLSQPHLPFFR

In the case of CN1CCN(c2ccc(OC(F)(F)F)c(Nc3ncc4c(n3)-c3c(c(C(N)=O)nn3CCO)CC4)c2)CC1 [ONVANSERTIB], the Activity [1] is reported as 85%, the IC50 (OVCAR-8) is reported as 0.059 µM and the IC50 (NCI-H2170) is reported as 0.015 µM. For the same compound, the F [2] was 35%, the IC50 (NCI-H2228) was 0.335 µM and the IC50 (DU-4475) was 0.047 µM. For the same compound, the IC50 (AU565) was 0.011 µM, the Activity [3] was 118% and the Activity [4] was 80%. It also gave an IC50 (CAL-12T) of 0.191 µM, an Activity [5] of 93% and an Activity [6] of 85%. For the same compound, the Activity [7] was 125%, the IC50 (DU-145) was 0.252 µM and the IC50 [8] was greater than 10 µM. The IC50 (CAKI-2) was 0.083 µM, the IC50 (U-87 MG) was 0.991 µM and the TGI (COLO 205) was “Active”. The Activity [9] was 69%, the Activity [10] was 142% and the inhibition (A2780) was “Active”. For the same compound, the IC50 (HT-1080) was 0.059 µM, the IC50 [11] was greater than 10 µM and the Activity [12] was 87%. The Activity [13] was 144%, the Activity [14] was 85% and the IC50 (SAOS-2) was 0.045 µM.
